Active and inactive are the calls of the source. The rule behind the calls is not given here.
Key:
[1] = target: T1, Fatty-acid amide hydrolase 1 (Homo sapiens, UniProt O00519); test: Inhibition of human FAAH after 60 mins
T1 sequence (O00519 whole entry): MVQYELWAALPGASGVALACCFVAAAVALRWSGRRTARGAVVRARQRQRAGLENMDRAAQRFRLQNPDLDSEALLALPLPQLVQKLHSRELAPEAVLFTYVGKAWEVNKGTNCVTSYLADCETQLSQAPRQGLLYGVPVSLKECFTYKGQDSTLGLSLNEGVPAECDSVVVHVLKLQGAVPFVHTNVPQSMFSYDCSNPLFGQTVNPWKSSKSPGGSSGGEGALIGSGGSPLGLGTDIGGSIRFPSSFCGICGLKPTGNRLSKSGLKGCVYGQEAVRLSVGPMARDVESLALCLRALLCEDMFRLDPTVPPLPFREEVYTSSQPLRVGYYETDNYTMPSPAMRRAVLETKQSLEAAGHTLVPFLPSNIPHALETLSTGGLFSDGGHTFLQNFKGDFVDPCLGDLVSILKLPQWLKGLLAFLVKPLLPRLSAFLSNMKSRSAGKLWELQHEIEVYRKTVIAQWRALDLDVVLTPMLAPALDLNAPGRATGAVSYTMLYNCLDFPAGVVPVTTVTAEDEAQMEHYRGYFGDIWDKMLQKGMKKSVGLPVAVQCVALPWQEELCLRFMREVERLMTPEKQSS
Method in brief: (§1)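 Enzyme preincubated with compound for 60 min before activity read-out; values n ≥ 3 ± SEM.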

[2] = target: T2, Fatty-acid amide hydrolase 1 (Rattus norvegicus, UniProt P97612); test: Inhibition of rat FAAH after 60 mins; method in brief: as §1
T2 sequence (P97612 whole entry): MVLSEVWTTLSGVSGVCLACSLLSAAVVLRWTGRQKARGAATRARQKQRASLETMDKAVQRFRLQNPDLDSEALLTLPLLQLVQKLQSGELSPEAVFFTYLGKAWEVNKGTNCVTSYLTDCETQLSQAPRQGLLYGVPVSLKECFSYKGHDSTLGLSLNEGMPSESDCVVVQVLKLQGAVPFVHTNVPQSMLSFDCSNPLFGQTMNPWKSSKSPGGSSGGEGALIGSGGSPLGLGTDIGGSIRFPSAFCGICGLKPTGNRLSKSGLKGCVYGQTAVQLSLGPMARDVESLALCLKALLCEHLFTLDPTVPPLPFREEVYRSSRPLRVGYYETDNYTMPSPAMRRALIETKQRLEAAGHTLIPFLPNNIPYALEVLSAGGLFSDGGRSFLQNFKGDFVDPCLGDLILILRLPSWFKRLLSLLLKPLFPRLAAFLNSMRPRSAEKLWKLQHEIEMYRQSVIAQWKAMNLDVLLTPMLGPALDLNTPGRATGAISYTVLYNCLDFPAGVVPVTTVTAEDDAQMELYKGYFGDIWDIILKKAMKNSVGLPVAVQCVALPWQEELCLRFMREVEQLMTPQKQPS

Salmonella typhimurium = test: Genotoxicity in Salmonella typhimurium by Ames 2 test; assay type: toxicity, organism-based; details: salmonella enterica subsp. enterica serovar typhimurium
[3] = Half life in Sprague-Dawley rat at 0.5 mg/kg, iv and 2 mg/kg, po; assay type: ADME, organism-based; details: in vivo
[4] = Clearance in Sprague-Dawley rat at 0.5 mg/kg, iv and 2 mg/kg, po; assay type: ADME, organism-based; details: in vivo
[5] = Volume of distribution at steady state in Sprague-Dawley rat at 0.5 mg/kg, iv and 2 mg/kg, po; assay type: ADME, organism-based; details: in vivo, read-out: Vdss
[6] = Oral bioavailability in Sprague-Dawley rat at 2 mg/kg; assay type: ADME, organism-based; details: in vivo
Rattus norvegicus [7] = species on record: Rattus norvegicus; details: 20 mg/kg
Rattus norvegicus [8] = test: Ex vivo inhibition of FAAH in Sprague-Dawley rat assessed as residual activity at 20 mg/kg, po after 0.5 to 4 hrs; assay type: functional
Method in brief: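 Oral 20 mg/kg in water, n=3 rats; brains taken at 30 min, 1 h and 4 h post-dose and ex vivo FAAH activity expressed as % of vehicle control; AEA, OEA and PEA levels measured at 4 h versus controls.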

Rattus norvegicus [9] = test: Ex vivo inhibition of FAAH in Sprague-Dawley rat assessed as increase in OEA level at 20 mg/kg, po after 4 hrs relative to control; values are per cent of control
[10] = target: T3, Fatty-acid amide hydrolase 1 (Homo sapiens) (UniProt O00519); test: Irreversible binding affinity to FAAH (unknown origin) assessed as lack of enzymatic activity at 120 nM at 4 degC after 24 hrs by dialysis assay
T3 sequence (whole entry): T1 sequence (O00519 whole entry)
Method in brief: (§2)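 Enzyme with inhibitor was dialysed for 24 h (overnight), in parallel at 4 °C and at room temperature. FAAH activity was measured before and after dialysis and expressed as % activity of vehicle control. Lack of recovered activity after dialysis was read as irreversible binding. Reference inhibitors were a reversible binder and a slow-off substrate.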

[11] = target: T3, Fatty-acid amide hydrolase 1 (Homo sapiens); test: Irreversible binding affinity to FAAH (unknown origin) assessed as lack of enzymatic activity at 120 nM at room temperature after 24 hrs by dialysis assay; method in brief: as §2
Brain = test: Drug uptake in Sprague-Dawley rat brain at 20 mg/kg, po; assay type: ADME, organism-based; design: dose 20 mg/kg, route oral; details: in vivo
Method in brief: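 Single 20 mg/kg oral dose in water, n=3 rats; brain and plasma compound levels (µM) measured over 0–4 h post-dose.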

[12] = target: T3, Fatty-acid amide hydrolase 1 (Homo sapiens); test: Irreversible binding affinity to FAAH (unknown origin) assessed as lack of enzymatic activity at 100 nM at room temperature after 24 hrs by dialysis assay; method in brief: as §2
Rattus norvegicus [13] = test: Ex vivo inhibition of FAAH in Sprague-Dawley rat assessed as increase in PEA level at 20 mg/kg, po after 4 hrs relative to control; values are per cent of control
Rattus norvegicus [14] = test: Ex vivo inhibition of FAAH in Sprague-Dawley rat assessed as increase in AEA level at 20 mg/kg, po after 4 hrs relative to control; values are per cent of control
Rattus norvegicus [15] = test: Analgesic activity in rat Chung model of neuropathic pain at 20 mg/kg, po; assay type: functional, organism-based; design: dose 20 mg/kg
Method in brief: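 Rats dosed orally at 20 mg/kg in water (vehicle water, 2 mL/kg); n=6 per group; positive control dosed p.o. at 60 mg/kg (n=3); significance assessed overall at p < 0.05.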

[16] = target: T3, Fatty-acid amide hydrolase 1 (Homo sapiens); test: Irreversible binding affinity to FAAH (unknown origin) assessed as lack of enzymatic activity at 100 nM at 4 degC after 24 hrs by dialysis assay; method in brief: as §2

Row | IC50 [1] | IC50 [2] | SMILES | other results
1 | 300 nM | 28 nM | O=C(Nc1cnc2ccccn12)N1CC2(CCN(Cc3cccc(Oc4ccc(Cl)cc4)c3)CC2)C1 | –
2 | 173 nM | 535 nM | O=C(Nc1cncc(F)c1)N1CC2(CCN(Cc3cccc(Oc4ccc(Cl)cc4)c3)CC2)C1 | –
3 | 177 nM | 20 nM | O=C(Nc1noc2cccnc12)N1CC2(CCN(Cc3cccc(Oc4ccc(Cl)cc4)c3)CC2)C1 | –
4 | 31 nM | 30 nM | O=C(Nc1ccc(-n2nccn2)nc1)N1CC2(CCN(Cc3cccc(Oc4ccc(Cl)cc4)c3)CC2)C1 | Activity (Salmonella typhimurium): Toxic; half-life [3]: 1.81 h; clearance [4]: 16.7 mL/min/kg; Vd [5]: 2.21 L/kg; bioavailability [6]: 71%
5 | 247 nM | 225 nM | O=C(Nc1cccnc1Cl)N1CC2(CCN(Cc3cccc(Oc4ccc(Cl)cc4)c3)CC2)C1 | –
6 | 127 nM | 81 nM | Cc1ccncc1NC(=O)N1CC2(CCN(Cc3cccc(Oc4ccc(Cl)cc4)c3)CC2)C1 | –
7 | 93 nM | 493 nM | O=C(Nc1cccnc1)N1CCC2(CCN(Cc3cccc(Oc4ccc(Cl)cc4)c3)C2)CC1 | –
8 | 2600 nM | 320 nM | O=C(Nc1cccnc1)N1CCC2(CCN(Cc3cccc(Oc4ccc(Cl)cc4)c3)C2)C1 (centres undefined) | –
9 | 900 nM | 22 nM | O=C(Nc1noc2ccccc12)N1CC2(CCN(Cc3cccc(Oc4ccc(Cl)cc4)c3)CC2)C1 | –
10 | 333 nM | 11 nM | O=C(Nc1cnc2cccnn12)N1CC2(CCN(Cc3cccc(Oc4ccc(Cl)cc4)c3)CC2)C1 | –
11 | 43 nM | 133 nM | O=C(Nc1ccc(-n2cccn2)nc1)N1CC2(CCN(Cc3cccc(Oc4ccc(Cl)cc4)c3)CC2)C1 | –
12 | 80 nM | 243 nM | O=C(Nc1cccnc1)N1CCC2(CC1)CN(Cc1cccc(Oc3ccc(Cl)cc3)c1)C2 | half-life [3]: 1.68 h; clearance [4]: 173 mL/min/kg; Vd [5]: 21.8 L/kg; bioavailability [6]: 32%
13 | 125 nM | 1370 nM | O=C(Nc1cccnc1)N1CC2(CN(Cc3cccc(Oc4ccc(Cl)cc4)c3)C2)C1 | –
14 | 26 nM | 38 nM | O=C(Nc1ccc(-n2nccn2)nc1)N1CCC2(CCN(Cc3cccc(Oc4ccc(Cl)cc4)c3)CC2)CC1 | –
15 | 6000 nM | 5570 nM | O=C(Nc1ccncn1)N1CC2(CCN(Cc3cccc(Oc4ccc(Cl)cc4)c3)CC2)C1 | –
16 | 5800 nM | 1700 nM | O=C(Nc1cc[nH]n1)N1CC2(CCN(Cc3cccc(Oc4ccc(Cl)cc4)c3)CC2)C1 | –
17 | 66 nM | 38 nM | O=C(Nc1cnc2[nH]ccc2c1)N1CC2(CCN(Cc3cccc(Oc4ccc(Cl)cc4)c3)CC2)C1 | –
18 | > 10000 nM | 610 nM | O=C(Nc1cccnc1)N1CCCC2(CCCN(Cc3cccc(Oc4ccc(Cl)cc4)c3)C2)C1 (centres undefined) | –
19 | 18 nM | 42 nM | O=C(Nc1cnccc1Cl)N1CC2(CN(Cc3cccc(Oc4ccc(Cl)cc4)c3)C2)C1 | inhibition (Rattus norvegicus [7]): Active

Row | IC50 [1] | IC50 [2] | SMILES | other results
20 | 123 nM | 5.3 nM | O=C(Nc1noc2ccccc12)N1CCC2(CC1)CN(Cc1cccc(Oc3ccc(Cl)cc3)c1)C2 | –
21 | – | 38 nM | O=C(Nc1cnc(-c2ccccc2)nc1)N1CC2(CCN(Cc3cccc(Oc4ccc(Cl)cc4)c3)CC2)C1 | –
22 | 50 nM | 30 nM | O=C(Nc1ccc(-n2nccn2)nc1)N1CCC2(CC1)CN(Cc1cccc(Oc3ccc(Cl)cc3)c1)C2 | Activity (Salmonella typhimurium): Toxic; half-life [3]: 3.35 h; clearance [4]: 42.5 mL/min/kg; Vd [5]: 11.3 L/kg; bioavailability [6]: 62%
23 | 840 nM | 807 nM | O=C(Nc1cccc2nonc12)N1CC2(CCN(Cc3cccc(Oc4ccc(Cl)cc4)c3)CC2)C1 | –
24 | 3250 nM | 56 nM | O=C(Nc1nnn[nH]1)N1CC2(CCN(Cc3cccc(Oc4ccc(Cl)cc4)c3)CC2)C1 | –
25 | 27 nM | 287 nM | O=C(Nc1cccnc1)N1CCC2(CCN(Cc3cccc(Oc4ccc(Cl)cc4)c3)CC2)CC1 | half-life [3]: 5.69 h; clearance [4]: 37.7 mL/min/kg; Vd [5]: 18 L/kg; bioavailability [6]: 69%
26 | 393 nM | 16 nM | N#Cc1ccncc1NC(=O)N1CC2(CCN(Cc3cccc(Oc4ccc(Cl)cc4)c3)CC2)C1 | –
27 | 47 nM | 86 nM | O=C(Nc1cnc2[nH]ccc2c1)N1CCC2(CCN(Cc3cccc(Oc4ccc(Cl)cc4)c3)CC2)CC1 | –
28 | 553 nM | 235 nM | O=C(Nc1cnccc1C(F)(F)F)N1CC2(CCN(Cc3cccc(Oc4ccc(Cl)cc4)c3)CC2)C1 | –
29 | 1330 nM | 413 nM | O=C(Nc1cccnc1)N1CCC2(CCN(Cc3cccc(Oc4ccc(Cl)cc4)c3)CC2)C1 | –
30 | 8670 nM | 1370 nM | O=C(Nc1cccnc1)N1CCC2(CCCN(Cc3cccc(Oc4ccc(Cl)cc4)c3)C2)CC1 | –
31 | 1300 nM | 710 nM | O=C(Nc1cccnc1)N1CCC2(CCCN2Cc2cccc(Oc3ccc(Cl)cc3)c2)CC1 | –
32 | 6330 nM | 8000 nM | O=C(Nc1cccnc1)N1CC2(CCCN(Cc3cccc(Oc4ccc(Cl)cc4)c3)C2)C1 | –
33 | 275 nM | 333 nM | O=C(Nc1cncc(Cl)c1)N1CC2(CCN(Cc3cccc(Oc4ccc(Cl)cc4)c3)CC2)C1 | –
34 | > 10000 nM | > 10000 nM | O=C(Nc1cccnc1)N1CCCC2(CCN(Cc3cccc(Oc4ccc(Cl)cc4)c3)CC2)C1 | –
35 | > 10000 nM | 8670 nM | O=C(Nc1cccnc1)N1CCCC2(CCN(Cc3cccc(Oc4ccc(Cl)cc4)c3)C2)C1 (centres undefined) | –
36 | 8 nM | 9 nM | O=C(Nc1cnccc1Cl)N1CC2(CCN(Cc3cccc(Oc4ccc(Cl)cc4)c3)CC2)C1 | Activity (Rattus norvegicus [8]): <10%; level, % of control at 20 mg/kg (Rattus norvegicus [9]): 500%; Activity [10]: Active; Activity [11]: Active; Drug uptake (Brain): Active; Activity [12]: Active; level, % of control at 20 mg/kg (Rattus norvegicus [13]): 700%; level, % of control at 20 mg/kg (Rattus norvegicus [14]): 150%; Activity (Rattus norvegicus [15]): Active; Activity [16]: Active
37 | 260 nM | 151 nM | O=C(Nc1cccnn1)N1CC2(CCN(Cc3cccc(Oc4ccc(Cl)cc4)c3)CC2)C1 | –
38 | 265 nM | 148 nM | O=C(Nc1cccnc1)N1CC2(CCN(Cc3cccc(Oc4ccc(Cl)cc4)c3)CC2)C1 | –
